Experimental data from ChEMBL document CHEMBL3271968, “Novel bis(benzamidino) compounds with an aromatic central link. Inhibitors of thrombin, pancreatic kallikrein, trypsin, and complement” (J Med Chem, 1976).

How the values were obtained:
Plasma [1] = assay: Anticoagulant activity in human plasma assessed as partial thromboplastin time at 5 uM (reference value: 59 +/- 2.6 secs); type: functional
Glandular kallikrein [2] = biological target: T1, Glandular kallikrein (Sus scrofa, UniProt P00752); assay: Inhibition of porcine pancreatic kallikrein using BANA as substrate after 15 to 180 mins
T1 sequence (P00752 whole entry): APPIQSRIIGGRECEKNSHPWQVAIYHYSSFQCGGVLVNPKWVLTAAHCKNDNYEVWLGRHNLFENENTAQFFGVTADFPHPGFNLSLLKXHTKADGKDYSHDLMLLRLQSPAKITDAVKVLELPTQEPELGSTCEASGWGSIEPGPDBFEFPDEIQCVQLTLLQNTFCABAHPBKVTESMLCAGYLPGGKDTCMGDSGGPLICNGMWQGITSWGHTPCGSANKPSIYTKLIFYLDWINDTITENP
Summary of the method: (§1)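 Porcine pancreatic kallikrein (635 Frey units/mg) amidase assay, pH 8.1, 37°, 15-180 min. […] Ki came from Dixon plots at two substrate concentrations. Means ± SD, n = 3.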

Plasma [3] = assay: Anticoagulant activity in human plasma assessed as partial thromboplastin time at 10 uM (reference value: 59 +/- 2.6 secs); type: functional
Cavia porcellus [4] = organism: Cavia porcellus; assay: Inhibition of guinea pig complement-mediated immune lysis of sheep red blood cells at 10 uM after 12 mins
Summary of the method: (§2)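 Inhibitor in Tris/Mg/Ca/NaCl/gelatin buffer was preincubated 15 min at 37° with guinea pig complement (1:100 of 200 CH50/ml). Sheep erythrocytes (10^9/ml) presensitized with rabbit hemolysin (1:800) were added, and tubes incubated 12 min at 37°. Cold citrate-saline stopped lysis. Hemoglobin at 524 nm was converted to % inhibition via a complement standard curve, corrected for inhibitor lysis, in duplicate.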

Plasma [5] = assay: Anticoagulant activity in human plasma assessed as partial thromboplastin time at 0.1 mM (reference value: 59 +/- 2.6 secs); type: functional
Cavia porcellus [6] = organism: Cavia porcellus; assay: Inhibition of guinea pig complement-mediated immune lysis of sheep red blood cells at 30 uM after 12 mins; summary of the method: as §2
[7] = Inhibition of bovine trypsin using BANA as substrate after 15 to 30 mins; parameters: species or system Bos taurus
Cavia porcellus [8] = organism: Cavia porcellus; assay: Inhibition of guinea pig complement-mediated immune lysis of sheep red blood cells at 0.1 mM after 12 mins; summary of the method: as §2
Prothrombin (Bos taurus) = Prothrombin (Bos taurus) (UniProt P00735); assay: Inhibition of bovine thrombin-mediated blood clotting formation in presence of human fibrinogen
Prothrombin [9] = biological target: T2, Prothrombin (Bos taurus, UniProt P00735); assay: Inhibition of amidase activity of bovine thrombin using BPVANA as substrate after 15 to 40 mins
Prothrombin [10] = biological target: T2, Prothrombin; assay: Inhibition of amidase activity of bovine thrombin using BANA as substrate after 15 to 40 mins
Glandular kallikrein [11] = biological target: T1, Glandular kallikrein; assay: Inhibition of porcine pancreatic kallikrein using BPPANA as substrate after 15 to 180 mins; summary of the method: as §1

Row | SMILES | APTT (Plasma [1]) [s] | Ki (Glandular kallikrein [2]) [µM] | APTT (Plasma [3]) [s] | inhibition (Cavia porcellus [4]) [%] | APTT (Plasma [5]) [s] | inhibition (Cavia porcellus [6]) [%] | Ki [7] [µM] | inhibition (Cavia porcellus [8]) [%] | IC50 (Prothrombin (Bos taurus)) [µM] | Ki (Prothrombin [9]) [µM] | Ki (Prothrombin [10]) [µM] | Ki (Glandular kallikrein [11]) [µM]
1 | Cl.N=C(N)c1ccc(COc2cccc3c(OCc4ccc(C(=N)N)cc4)cccc23)cc1 | 60 | 8.6 | 61 | 0 | 141 | 0 | 2.8 | 0 | – | – | – | –
2 | Cl.N=C(N)c1ccc(OCc2cccc(-c3cccc(COc4ccc(C(=N)N)cc4Br)c3)c2)c(Br)c1 | 62 | 2.2 | – | – | – | – | 0.25 | – | 10 | 0.27 | – | –
3 | Cl.N=C(N)c1cccc(OCc2cccc(COc3cccc(C(=N)N)c3)c2)c1 | 92 | 3.4 | 112 | 0 | 714 | 13.7 | 3.2 | 34 | 6.5 | – | 4.6 | –
4 | Cl.N=C(N)c1cccc(COc2cccc3c(OCc4cccc(C(=N)N)c4)cccc23)c1 | 65 | 2.2 | 75 | 0 | – | 8.9 | 0.42 | 39 | – | – | – | –
5 | CC[n+]1c(-c2ccccc2)c2cc(NN=Nc3cccc(C(=N)N)c3)ccc2c2ccc(NN=Nc3cccc(C(=N)N)c3)cc21 | – | – | – | 50 | – | > 50 | – | > 50 | – | – | – | –
6 | Cl.N=C(N)c1ccc(OCc2cccc(COc3ccc(C(=N)N)cc3)c2)cc1 | 87 | 6.7 | 117 | 0 | – | 10.3 | 3.5 | 24.9 | 25 | – | 4.8 | –
7 | N=C(N)c1ccc(OCCCOc2ccc(C(=N)N)cc2Br)c(Br)c1 | – | – | – | 6.3 | – | 26.9 | – | 19.1 | – | – | – | –
8 | Cl.N=C(N)c1cccc(COc2ccc3cc(OCc4cccc(C(=N)N)c4)ccc3c2)c1 | 61 | 5.5 | 72 | 11 | 277 | > 50 | 3.2 | > 50 | 30 | – | 2.4 | –
9 | N=C(N)c1cccc(OCc2ccc3cc(COc4cccc(C(=N)N)c4)ccc3c2)c1 | – | 5.5 | – | 36.6 | – | 47 | 5.9 | – | 72 | – | 5.1 | –
10 | Cl.N=C(N)c1ccc(OCc2ccc(COc3ccc(C(=N)N)cc3Br)cc2)c(Br)c1 | 96 | 0.71 | 110 | – | 258 | – | 1.1 | – | – | 0.16 | – | –
11 | Cl.N=C(N)c1ccc(OCc2ccc(COc3ccc(C(=N)N)cc3I)cc2)c(I)c1 | 80 | – | 92 | 0 | – | 29.8 | 2.3 | – | 1 | 0.11 | – | 0.61
12 | Cl.N=C(N)c1ccc(OCc2ccc(COc3ccc(C(=N)N)cc3)c3ccccc23)cc1 | 64 | 2.5 | 71 | 2.9 | 203 | 10.8 | 1.9 | – | – | – | 6.6 | –
13 | N=C(N)c1ccc(OCc2c(Cl)c(Cl)c(COc3ccc(C(=N)N)cc3)c(Cl)c2Cl)cc1 | – | 3.4 | – | 0 | – | > 50 | 1.2 | – | – | – | 6.7 | –
14 | N=C(N)c1ccc(COc2ccc3cc(OCc4ccc(C(=N)N)cc4)ccc3c2)cc1 | – | 9.7 | – | – | – | – | 3.2 | – | – | – | 6 | –
15 | Cl.N=C(N)c1ccc(OCc2c(Cl)c(Cl)c(Cl)c(COc3ccc(C(=N)N)cc3)c2Cl)cc1 | 62 | 5.2 | 76 | 5.9 | – | > 50 | 1.3 | > 50 | 8 | – | 1.5 | –
16 | N=C(N)c1ccc(OCCCCCOc2ccc(C(=N)N)cc2Br)c(Br)c1 | – | – | – | 20.8 | – | 28.5 | – | > 50 | – | – | – | –
17 | N=C(N)c1ccc(OCCCCCOc2ccc(C(=N)N)cc2I)c(I)c1 | – | – | – | 26.9 | – | > 50 | – | – | – | – | – | –
18 | Cl.N=C(N)c1ccc(COc2ccc3ccc(OCc4ccc(C(=N)N)cc4)cc3c2)cc1 | 63 | 2.8 | 66 | 12.8 | – | 37.4 | 1.8 | > 50 | 20 | – | 4.9 | –
19 | Cl.N=C(N)c1ccc(OCc2cccc(-c3cccc(COc4ccc(C(=N)N)cc4)c3)c2)cc1 | 72 | 1.6 | 83 | – | 412 | – | 1.4 | – | 0.73 | 0.57 | – | –
20 | Cl.N=C(N)c1cccc(OCc2ccc(COc3cccc(C(=N)N)c3)cc2)c1 | 80 | 5.8 | 122 | 5.6 | 391 | 14 | 6.1 | 19.1 | 13 | – | 5 | –
21 | Cl.N=C(N)c1cccc(OCc2cccc(-c3cccc(COc4cccc(C(=N)N)c4)c3)c2)c1 | 73 | 1.76 | 93 | – | – | – | 4.01 | – | 4 | – | 1.67 | –
22 | Cl.N=C(N)c1ccc(OCc2cc(COc3ccc(C(=N)N)cc3)c3ccccc3c2)cc1 | 62 | 1.04 | 67 | 5.6 | 147 | 15.3 | 1.8 | > 50 | 15 | – | 5.2 | –
23 | Cl.N=C(N)c1ccc(OCc2cccc(COc3ccc(C(=N)N)cc3I)c2)c(I)c1 | 64 | – | 70 | 0 | 369 | 32.6 | 0.67 | > 50 | – | – | 1.2 | 0.031
